Screening data (PubChem)
The list is not random: actives were taken first. Their share in the collection is about 5.1%.
APP 5'UTR act – APP 5'UTR luciferase reporter activation | SH-SY5Y APP 5'UTR luciferase reporter, luminescence; zero percent = DMSO vehicle wells | activation, % at 2 µM | 1% of 190,000 active;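 active = activation above a set limit, based on mean plus 3 SD of controls, cut at about 140% in these data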
STAT1 act – STAT1 signaling activation. 2.6% of 200,000 active. AID 932. NIH 3T3 STAT1-luciferase reporter, IFN-gamma, luminescence; 100% = IFN-gamma alone, no compound. activation (% of control), % at 5.5 µM;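 active = activation above the screen-wide mean activation plus 3 SD, cut at about 130% in these data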
STAT3 activator – STAT3 signaling activation | activation (% of control), % at 5.6 µM | U3A cells, IL-6 STAT3-luciferase reporter, luminescence; 100% = signal with IL-6 EC80 alone | 0.91% of 190,000 active;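 active = activation above the screen-wide mean of compound activation plus 3 SD, cut at about 130% in these data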
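system = STAT3-luciferase reporter U3A cells | reagent = IL-6 stimulus at 33 ng/mL final | timing = 1 h compound pre-exposure, 6 h IL-6 stimulation, 37 °C | measured by = luminescence | evaluation = % activation versus median of IL-6-stimulated wells | control set = IL-6-only wells as 100% reference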
STAT1 blocker – reduces IFN-gamma driven STAT1 reporter signal. NIH 3T3 STAT1-luciferase reporter, luminescence. inhibition, % at 5.5 µM. 0.35% of 200,000 active. AID 920;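 active = inhibition above a set limit, the mean inhibition across all tested compounds plus 3 SD, cut at about 34% in these data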
NF-kB neuron act – NF-kB expression increase, human neuronal cells. NF-kB reporter expression; hits give high values. fold change at 12.5 µM. AID 1239. 1.6% of 190,000 active; in the data active = fold change above about 3.3
STAT3 inh – inhibitors of IL-6 induced STAT3 signaling | inhibition, % at 5.5 µM | 0.89% of 190,000 active | AID 862 | U3A cells, IL-6 STAT3-luciferase reporter, luminescence; host cell line lacks STAT1;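 active = inhibition above the mean inhibition across all screened compounds plus 3 SD, cut at about 44% in these data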
Of the large screens only hits and unclear results are named; the others gave an inactive call.

O=C1CCCC(=O)C1CS(=O)(=O)c1ccccc1	none
N#C/C(=C\c1cccnc1)C(=O)NC1CCCCC1	none
COc1ccc2c(c1)[nH]c(=O)c1sc3ccccc3c12	STAT3 activator 174.1
COc1cc(OC)cc(-c2cc3nc(C)c(CCC(=O)O)c(C)n3n2)c1	STAT1 blocker 53, STAT3 inh 88
CC(C)[C@@H](C(=O)N1CCNCC1)n1cc(CCO)nn1	none (no result: STAT3 activator, STAT3 inh)
CC(C)(C)NC(=O)C(OC(=O)c1cccs1)c1ccc(C#N)cc1 (stereo not given)	none
CCOC(=O)c1cccc(COC(=O)c2cccc(-c3nnc(-c4ccccc4)o3)c2)c1	STAT1 act 131
CCN(CC)S(=O)(=O)c1cc(C(=O)NC2CCCCC2)ccc1C	STAT1 act 129
Cc1nn(-c2ccccc2)c(N)c1N=Nc1cccnc1	STAT1 act 132.9
COc1ccc2cc(C(=O)NCc3ccco3)c(=O)oc2c1	NF-kB neuron act 3.87
CC(C)Oc1ccc(Nc2ncnc3ccccc23)cc1	STAT1 act 144.3
O=C(Nc1nnc(C(F)(F)F)s1)c1ccc(Br)s1	STAT1 blocker 41.5, STAT3 inh 46.4
O=C(Oc1cccc(/C=N/Nc2nc(Nc3ccccc3)nc(N3CCOCC3)n2)c1)c1ccco1	none
Cc1nnc(-c2ccccc2)nc1N(C)C	none
COC(=O)c1cc2ccsc2n1CC(=O)Nc1ccc(N(C)C)cc1	none
CCS(=O)(=O)N1Cc2ccccc2CC1C(=O)Nc1nc(C)cs1 (stereo not given)	STAT1 act 134
Cn1c(SCc2ccccc2F)nnc1-c1cnccn1	STAT1 act 137
Clc1ccc2oc(-c3ccccc3)nc2c1	none
CCOc1ccccc1C(=O)Nc1cc(Cl)ccc1O	none
O=C(O)COn1c(-c2ccccc2)nc2ccc([N+](=O)[O-])cc21	STAT1 act 143
C/C(=N\NC(=O)c1ccccc1NC(=O)c1ccc(Cl)cc1)c1ccncc1	STAT1 blocker 96, STAT3 inh 106
Cc1ccc(C(=O)Nc2ccc(C(F)(F)F)n(C)c2=O)cc1	STAT1 act 133
COc1cccc(NC(=O)Nc2ccc(CC(=O)O)cc2)c1	none
CC(C)n1c(-c2ccc(N(C)C)cc2)nc2ccccc21	APP 5'UTR act 170.4
Cc1ccc(C)n1-n1c(C)nc2sc(-c3ccccc3)cc2c1=O	none
Cc1cccc(C(C(N)=O)c2ncc(C(F)(F)F)cc2Cl)c1 (stereo not given)	none
CCOc1ccccc1NC(=S)/C(=C(\[O-])c1ccc2c(c1)OCCO2)[n+]1ccc(CC)cc1	none (no result: APP 5'UTR act)
N=c1sccn1CC(=O)Nc1cc(S(=O)(=O)N2CCCC2)ccc1Cl	none
Cc1ccc(Nc2ncnc3ccccc23)cc1	APP 5'UTR act 149.3, STAT1 act 129.7
CCc1ccc(CNC(=O)Cn2nc(-c3ccc(C)cc3)ccc2=O)cc1	none
C(=C\c1nc(-c2ccncc2)no1)/c1ccccc1	STAT1 act 150.0 (no result: NF-kB neuron act)
CC(=O)c1ccc(N/C=C\C(=O)c2ccc(C)cc2)cc1	STAT1 act 148
Oc1c(Cl)cc(Cl)cc1/C=C/c1ccc2cccc(O)c2n1	none
C/C(=N\N=c1/sc2ccccc2n1C)c1ccccn1	STAT1 act 141.6
CC1=C/C(=N\OS(=O)(=O)c2ccccc2)C(C)=CC1=O	NF-kB neuron act 9.8
CC(=O)Nc1ccc2c(c1)ncn2-c1ccc(C)cc1	APP 5'UTR act 225, STAT1 act 146, NF-kB neuron act 5.1
CC1CCCCN1S(=O)(=O)c1ccc(C(=O)Nc2sccc2C(N)=O)cc1 (stereo not given)	STAT1 act 129
Cc1nonc1C(=O)N/N=C/c1ccncc1	STAT1 act 140
Cc1noc(C(=O)Nc2ccc3c(c2)OCO3)c1Cl	none
Cc1cnc(C(=O)Nc2ccc3c(c2)CCC3)cn1	APP 5'UTR act 163.3, NF-kB neuron act 7.44
Cc1ccc(C(=O)CSc2nnc(C(C)C)n2C)cc1C	NF-kB neuron act 3.4
COc1c(C)cccc1C(=O)Nc1ccc(N2CCN(S(C)(=O)=O)CC2)cc1	STAT1 act 145
CC(=C/c1ccco1)/C=N/N1CCN(c2ccccc2)CC1	NF-kB neuron act 3.9
CNC(=S)NNc1ccccc1[N+](=O)[O-]	none
Cc1ccc(C2=NN(C(=O)CN3C(=O)c4ccccc4S3(=O)=O)C(c3ccco3)C2)cc1 (stereo not given)	none
C/C(=N\NC(=O)c1nn(C)c(C)c1Br)c1ccc(NC(=O)c2ccc(C)s2)cc1	STAT1 act 132.7
CCOc1ccc2nc(N/C(N)=N/C(=S)Nc3ccc(C)c(C)c3)nc(C)c2c1	none
Cc1cccn2cc(-c3ccc(Cl)cc3)nc12	APP 5'UTR act 254, NF-kB neuron act 9.6
CCCC(=O)Nc1ccc(Cl)c(NC(=S)NC(=O)c2ccco2)c1	none
CCCCCc1ccc(-c2ccc(OC)cc2)nc1	STAT1 act 140, NF-kB neuron act 3.4
CC1CCN(c2nc3ccc(C(=O)N4CCN(Cc5ccccc5)CC4)cc3s2)CC1	STAT1 act 130
CN=C1S/C(=C\c2cn(CC(=O)OC)c3ccccc23)C(=O)N1C	STAT3 activator 134.9
COc1ccc(N2C(=O)c3ccccc3NC23CCCCC3)cc1	STAT1 act 135
Cc1nn(CC(=O)Nc2cccnc2)c(=O)c2ccccc12	none
O=C(Nc1ccccc1)n1cc(-c2ccccn2)c(N2CCOCC2)n1	STAT3 activator 133.4
Cc1ccc(S(=O)(=O)Nc2ccc3c4c(cccc24)CC3)c(C)c1	none (no result: NF-kB neuron act)
COc1cc(C2C3=C(CCCC3=O)Nc3[nH]n(-c4ccccc4)c(=O)c32)ccc1OC(C)=O (stereo not given)	none
Cc1ccc(Cn2ccc(-c3cnc(-c4ccccc4)s3)n2)cc1	none
CCOc1ccc(/C=C/C(=O)Nc2ccc(OC)cc2[N+](=O)[O-])cc1	none
Cc1ccc(N=C2NC(=O)CS2)c(C)c1	none
Cc1ccc(NC(=S)Nc2ccc3cn[nH]c3c2)c(C)c1	none
CC(C)(C)C(=O)Cn1c(=O)n(-c2ccc(F)cc2F)c(=O)c2sccc21	none
COc1cc(C(=O)Nc2ccc3c(c2)OCCO3)ccc1OC(F)F	STAT1 act 139.6, NF-kB neuron act 3.37
O=C(Nc1ccc([N+](=O)[O-])cc1)Nc1ccc2c(c1)OCCO2	STAT1 act 134, NF-kB neuron act 4.5
COc1cc(CC(C#N)(CO)c2nc3ccccc3[nH]2)ccc1OC(F)F (stereo not given)	none
O=C1CC(c2ccco2)CC(O)=C1C=Nc1cc(Cl)ccc1O (stereo not given)	NF-kB neuron act 3.4
COC(=O)c1c(N(S(C)(=O)=O)S(C)(=O)=O)sc2c1CCN(c1ncc(C(F)(F)F)cc1Cl)C2	NF-kB neuron act 3.38
COc1ccccc1-c1nc(-c2ccccn2)no1	STAT1 blocker 36, STAT3 inh 75
